In the library only some 2.8% were active in any assay of this set; here they are far more common.
mABHD4 FP: inhibitors of mouse ABHD4. purified mABHD4, FP-Rh probe fluorescence polarization. inhibition, % at 8.92 µM. hit rate 0.54% among 370,000;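 active = inhibition exceeding the mean over every tested compound plus 3 SD, cut at about 30% in these data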;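 note: 0% = plate median of compound wells and 100% = S159A mutant with DMSO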
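Doses – 8.92 µM, single dose · Material – wild-type mouse ABHD4 protein · Replication – single well per compound (singlicate) · Measure – percent inhibition of probe binding, normalized to plate controls · Schedule – 45 min compound pre-incubation plus 60 min probe step, 25 °C · Detection – fluorescence polarization with parallel and perpendicular emission, 525/598 nm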
PAFAH2 FP inh: PAFAH2 (human) inhibition; AID 492956; recombinant PAFAH2, FP-rhodamine activity probe, fluorescence polarization; inhibition, % at 3.39 µM; hit rate 0.99% among 340,000;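 active = inhibition above the mean over all tested compounds plus 3 SD, cut at about 30% in these data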;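 note: inhibitors block probe labeling of enzyme so polarization drops; 0% = enzyme with DMSO and 100% = wells lacking PAFAH2 protein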
HTRA1 inhibitor: HTRA1 (human) protease inhibition; recombinant HTRA1, FP-rhodamine activity-based probe, fluorescence polarization; inhibition, % at 5.96 µM; hit rate 0.5% among 340,000; Q92743; in the data active = inhibition above about 36%;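 note: 0% = enzyme with DMSO and 100% = wells lacking enzyme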
PAFAH1B2 FP inh: inhibitors of human PAFAH1B2 | P68402 | recombinant PAFAH1B2, FP-rhodamine activity probe, fluorescence polarization | inhibition, % at 3.39 µM | hit rate 1.2% among 340,000;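 active = inhibition above the mean of all tested compounds plus 3 SD, cut at about 24% in these data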;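 note: 0% = enzyme with DMSO and 100% = wells lacking PAFAH1B2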
PAFAH1B3 FP inh: inhibitors of human PAFAH1B3 | inhibition, % at 3.39 µM | AID 492972 | hit rate 0.28% among 340,000 | Q15102 | recombinant PAFAH1B3, FP-rhodamine probe, fluorescence polarization;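 active = inhibition above the screen-wide average of all tested compounds plus 3 SD, cut at about 25% in these data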;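 note: 0% = enzyme with DMSO only and 100% = wells lacking PAFAH1B3 protein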
pPAFAH FP inh: inhibitors of human plasma PAF acetylhydrolase (pPAFAH). recombinant pPAFAH, FP-rhodamine probe fluorescence polarization. inhibition, % at 3.39 µM. hit rate 1.5% among 330,000;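 active = inhibition above the mean inhibition across the screen plus 3 SD, cut at about 25% in these data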;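 note: inhibitors block binding of the rhodamine activity-based probe so polarization drops; 0% = enzyme with DMSO and 100% = wells lacking pPAFAH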
Target sequence (Q13093 whole entry, looked up): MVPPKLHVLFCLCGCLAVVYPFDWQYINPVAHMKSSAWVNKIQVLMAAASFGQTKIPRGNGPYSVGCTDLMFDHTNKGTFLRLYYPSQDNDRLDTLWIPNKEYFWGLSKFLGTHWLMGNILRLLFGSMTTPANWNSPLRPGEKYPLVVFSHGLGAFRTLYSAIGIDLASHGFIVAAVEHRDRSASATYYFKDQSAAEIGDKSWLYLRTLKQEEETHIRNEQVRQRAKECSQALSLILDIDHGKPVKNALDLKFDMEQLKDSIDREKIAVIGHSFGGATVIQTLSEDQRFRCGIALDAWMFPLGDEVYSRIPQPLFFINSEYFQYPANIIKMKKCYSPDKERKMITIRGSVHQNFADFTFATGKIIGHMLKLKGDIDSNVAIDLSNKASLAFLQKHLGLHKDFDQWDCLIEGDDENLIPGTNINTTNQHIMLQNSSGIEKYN
PAFAH2 FP conf: PAFAH2 (human) inhibition, confirmed; inhibition, % at 3.39 µM; shares compounds with PAFAH2 FP inh; hit rate 65% among 2,300; recombinant PAFAH2, FP-rhodamine activity probe, fluorescence polarization;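 active = mean inhibition over three repeats above a set limit taken from the earlier primary screen, cut at about 30% in these data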;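 note: inhibitor blocks binding of rhodamine activity probe so polarization falls; 0% = enzyme with DMSO and 100% = wells lacking PAFAH2 protein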
Starred values were filed as active, the others as inactive; . = not tested or not shown.

SMILES	mABHD4 FP	PAFAH2 FP inh	HTRA1 inhibitor	PAFAH1B2 FP inh	PAFAH1B3 FP inh	pPAFAH FP inh	PAFAH2 FP conf
COc1cc(/C=C/C(=O)OCC(=O)NCc2ccccc2OC)ccc1O	0	50*	-5	11	15	9	49*
CCc1cc(=O)[nH]c(SCc2cccc3ccccc23)n1	.	61*	-17	7	5	3	51*
Nc1cc(C(F)(F)F)ccc1NCCc1ccccn1	2	64*	-2	6	5	7	52*
O=C(NC1CCCCN(Cc2cccc(F)c2)C1=O)c1ccc(F)cc1 (stereo unspecified)	4	.	.	.	.	.	.
Nc1cc(=O)[nH]c(SCc2cccc3ccccc23)n1	-5	-4	-19	5	0	2	.
COc1ccc(C(=O)CSc2nc(C)cc(=O)[nH]2)cc1C	1	1	10	0	10	6	.
CC1=C(C#N)c2nc(N)c(C#N)c(C)c2/C1=C\c1ccc(-c2ccccc2C(=O)O)o1	19	32*	20	14	22	.	20
Cc1ccc(S(=O)(=O)N2CCOCC2)cc1NC(=O)COC(=O)c1ccc(Cl)nc1	-5	7	-7	3	6	5	.
CSc1ncccc1C(=O)OCC(=O)NC12CC3CC(CC(C3)C1)C2	2	72*	-18	13	3	5	72*
CC(=O)N1CCc2cc(S(=O)(=O)NCCC(=O)N(C)C3CCCCC3)ccc21	-3	.	.	.	.	.	.
CC(=O)c1cccc(NC(=O)COC(=O)c2ccc3c(c2)OCCO3)c1	0	84*	-4	3	8	7	71*
Cc1ccc(NC(=O)NNC(=O)c2cc3ccccc3cc2O)cc1C	6	-13	21	7	22	22	.
COc1ccc(Nc2nc3ccccc3nc2NS(=O)(=O)c2cccs2)c(OC)c1	18	15	6	-4	11	9	.
COc1ccc2nc(C)cc(N/N=C/c3ccccc3)c2c1	.	4	-23	3	6	7	.
CCCN1CCC(=NNc2ccc(C(=O)O)cc2)CC1	8	35*	4	3	12	3	3
O=C(OCn1nnc2ccccc2c1=O)c1cccs1	1	47*	-10	6	5	7	37*
O=C(Nc1cccc(Cl)c1)OC1CCC12CCC(c1ccccc1)CC2 (stereo unspecified)	-27	.	.	.	.	.	.
O=C(COC(=O)c1ccc2c(c1)OCCO2)NCCc1ccccc1	0	46*	10	4	7	12	41*
CCCNC(=O)COC(=O)/C=C/c1cccc(F)c1	-2	33*	3	7	3	6	20
CCCCCCCCN1C(=O)[C@@H](CC(=O)N2CCN(C(=O)C3CC3)CC2)C[C@@]2(C(=O)OC)C1=C[C@H](C(C)C)O[C@@H]2C1CC1	-10	.	.	.	.	.	.
CCOC(=O)CC[C@@]1(C(=O)OCC)C[C@@H](CC(=O)NCc2ccc(C)o2)C(=O)N2CCCC=C21	2	.	.	.	.	.	.
COC(=O)[C@]12C[C@H](CC(=O)NCCC(C)C)C(=O)N(Cc3ccco3)C1=C[C@H](COCc1ccccc1)O[C@@H]2C	1	.	.	.	.	.	.
Cc1cc(NS(=O)(=O)c2ccc(NC(=O)Cc3cccs3)cc2)no1	.	6	-4	6	-3	7	.
Cc1ccc(S(=O)(=O)N2CCCCC2)cc1NC(=O)COC(=O)C1=COCCO1	8	50*	-2	5	4	6	40*
COc1cc(/C=N\Nc2nc3ccccc3[nH]2)cc(OC)c1OC	8	-2	2	2	6	11	.
SMILES	mABHD4 FP	PAFAH2 FP inh	HTRA1 inhibitor	PAFAH1B2 FP inh	PAFAH1B3 FP inh	pPAFAH FP inh	PAFAH2 FP conf
CC(C)C[C@@H]1COc2cccc(N3CCSCC3)c2S(=O)(=O)N1C	0	.	.	.	.	.	.
CC(C)(C)c1ccc(S(=O)(=O)NCC(=O)N2CCN(c3ncccn3)CC2)cc1	1	.	.	.	.	.	.
CC(C)(C)c1ccc(C(=O)C2CCCN(C(=O)CN3CCCC3=O)C2)cc1 (stereo unspecified)	6	-3	3	0	-5	4	.
Cc1c(C(=O)N/N=C/c2ccccc2Cl)[nH][nH]c1=O	2	.	.	.	.	.	.
N#Cc1ccccc1NC(=O)COC(=O)c1c[nH]c2ccccc12	5	69*	-3	-4	-5	.	67*
Cc1nn(Cc2ccccc2)c(Cl)c1/C=C/C(=O)OCC(=O)NC(C)C(C)C (stereo unspecified)	-7	67*	-8	7	0	3	64*
CCC[C@H]1[C@@H](NC(=O)/C=C/c2ccccc2)CC[C@@]23CCCN2C(=O)CCC[C@@H]13	-1	.	.	.	.	.	.
COc1ccc(/C=C2\N=C(c3c(-c4ccccc4)noc3C)OC2=O)cc1OC	8	34*	10	1	7	2	14
CC1CCCN(CC(=O)Nc2ccc(S(=O)(=O)N3CCCCC3)cc2)C1 (stereo unspecified)	4	-4	-1	3	2	-3	.
Cc1cccc(C(=O)OCC(=O)NCc2cccs2)c1	2	41*	-6	-4	3	6	29
O=C(NCC1CCCO1)NC12CC3CC(CC(C3)C1)C2 (stereo unspecified)	7	33*	-2	2	0	6	27
COC(=O)[C@]12C[C@H](CC(=O)NCc3ccc(C)o3)C(=O)N(Cc3ccco3)C1=C[C@H](C(C)C)O[C@@H]2C1CC1	-5	.	.	.	.	.	.
COc1cc(NC(=O)COC(=O)C2CC2)c(C)cc1[N+](=O)[O-]	-1	46*	2	-2	5	-1	28
COCCNC(=O)COC(=O)c1ccc(OCC(=O)Nc2ccccc2OC)c(OC)c1	-6	32*	2	3	12	1	19
O=C(O)CN1CCN(Cc2ccccc2Cl)C1=O	5	-9	-2	-2	-2	1	.
O=C(NCC(c1ccccc1)c1ccccc1)[C@H](Cc1c[nH]c2ccccc12)NC1(C(=O)NC2CCCCC2)CCCC1	-2	.	.	.	.	.	.
Cc1ccc(NC(=O)COC(=O)c2ccc3c(c2)OCCO3)cc1S(=O)(=O)N1CCOCC1	-24	81*	-7	-2	4	9	74*
O=C(COC(=O)/C=C/c1ccco1)NCc1ccc(Cl)cc1Cl	-1	77*	-11	4	3	7	63*
CSc1nc2ccc(NS(=O)(=O)c3ccc([N+](=O)[O-])cc3)cc2s1	0	.	.	.	.	8	.
Cc1ccc(NC(=O)COC(=O)c2ccc3c(c2)OCCO3)cc1	-6	86*	-4	-3	8	9	85*
